In ChEMBL document CHEMBL2429786, “New serotonin 5-HT1A receptor agonists endowed with antinociceptive activity in vivo” (J Med Chem, 2013):
The source made the active and inactive calls. The rule behind the calls is not given here.

Assays:
[1] = molecular target: T1, 5-hydroxytryptamine receptor 1A (Rattus norvegicus, UniProt P19327); assay: Displacement of [3H]-8-OH-DPAT from 5-HT1A receptor in Sprague-Dawley rat cerebral cortex after 15 mins; assay type: tissue-based
T1 sequence (P19327 whole entry): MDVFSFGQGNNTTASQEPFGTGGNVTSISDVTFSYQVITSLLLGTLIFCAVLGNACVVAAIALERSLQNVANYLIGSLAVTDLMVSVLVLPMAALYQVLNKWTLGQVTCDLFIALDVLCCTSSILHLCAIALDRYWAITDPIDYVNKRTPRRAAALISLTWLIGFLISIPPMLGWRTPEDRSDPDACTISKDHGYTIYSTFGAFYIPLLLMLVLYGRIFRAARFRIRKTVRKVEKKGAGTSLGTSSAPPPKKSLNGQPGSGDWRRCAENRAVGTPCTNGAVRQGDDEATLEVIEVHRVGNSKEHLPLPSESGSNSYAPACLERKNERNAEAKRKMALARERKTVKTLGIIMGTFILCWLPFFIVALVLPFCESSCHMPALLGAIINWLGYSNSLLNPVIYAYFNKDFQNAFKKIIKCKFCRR

Mus musculus [2] = assay: Antinociceptive activity in CD-1 mouse assessed as reduction of formalin-induced paw licking activity at 100 mg/kg, ip administered 15 mins prior to formalin-challenge measured after 5 to 30 mins; assay type: functional, organism-based; design: dose 100 mg/kg
How it was run: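 Formalin injected intradermally in mice. Formalin-induced nociceptive behaviour is scored separately in the early and late phases of the test.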

[3] = molecular target: 5-hydroxytryptamine receptor 7 (Rattus norvegicus, UniProt P32305); assay: Displacement of [3H]-5-CT from 5-HT7 receptor in Sprague-Dawley rat hypothalamus after 120 mins
[4] = molecular target: 5-hydroxytryptamine receptor 4 (Rattus norvegicus, UniProt Q62758); assay: Displacement of [3H]GR113808 from 5-HT4 receptor in Sprague-Dawley rat striatum after 30 mins
[5] = molecular target: T2, 5-hydroxytryptamine receptor 3A (Rattus norvegicus, UniProt P35563); assay: Displacement of [3H]LY 278584 from 5-HT3 receptor in Sprague-Dawley rat cerebral cortex after 30 mins; assay type: tissue-based
T2 sequence (P35563 whole entry): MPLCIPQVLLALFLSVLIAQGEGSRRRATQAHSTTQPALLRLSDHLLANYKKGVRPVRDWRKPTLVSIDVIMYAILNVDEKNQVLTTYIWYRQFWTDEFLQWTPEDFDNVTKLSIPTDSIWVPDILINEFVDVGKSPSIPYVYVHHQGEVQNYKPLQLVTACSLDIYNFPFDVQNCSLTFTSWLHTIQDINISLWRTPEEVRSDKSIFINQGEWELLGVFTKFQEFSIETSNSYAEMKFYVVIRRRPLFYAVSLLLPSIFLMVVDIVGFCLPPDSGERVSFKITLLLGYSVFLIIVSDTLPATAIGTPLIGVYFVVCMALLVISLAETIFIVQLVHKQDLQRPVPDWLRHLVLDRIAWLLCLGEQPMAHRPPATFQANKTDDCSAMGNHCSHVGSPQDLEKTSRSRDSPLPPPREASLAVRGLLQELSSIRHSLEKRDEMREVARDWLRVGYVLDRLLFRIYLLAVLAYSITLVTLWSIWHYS

[6] = molecular target: 5-hydroxytryptamine receptor 2A (Rattus norvegicus, UniProt P14842); assay: Displacement of [3H]ketanserin from 5-HT2A receptor in Sprague-Dawley rat frontal cortex after 15 mins; assay type: tissue-based
Mus musculus [7] = assay: Antinociceptive activity in CD-1 mouse assessed as reduction of formalin-induced paw licking activity at 3 mg/kg, ip administered 15 mins prior to formalin-challenge measured after 15 to 30 mins; assay type: functional, organism-based; design: dose 3 mg/kg
Albumin = Albumin (Homo sapiens, UniProt P02768); assay: Binding affinity to human serum albumin at 5 uM after 12 mins by HPLC-MS analysis relative to control; assay type: ADME; details: isolated protein, 0.2 h
CYP2D6 = CYP2D6 (Homo sapiens, UniProt P10635); assay: Inhibition of human recombinant microsomal CYP2D6 using {3-[2-(N,N-diethyl-N-methylamino)ethyl]-7-methoxy-4-methylcoumarin} as substrate assessed as remaining activity at 10 uM after 30 mins by spectrofluorimetric analysis relative to control; assay type: ADME; details: read-out: Activity
[8] = Half life in human liver microsomes at 1 to 5 uM by HPLC-MS analysis; assay type: ADME, Microsome
How it was run: (§1)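 Incubation mixtures pre-equilibrated at 37 °C with NADPH and MgCl2, then rat or human liver microsomes added to start the reaction. Aliquots were withdrawn and quenched at several time points, and percent parent remaining was measured by HPLC-MS and plotted against time. t1/2 was taken from the slope of peak area over time and used to calculate CLint.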

[9] = Intrinsic clearance in human liver microsomes at 1 to 5 uM by HPLC-MS analysis; assay type: ADME, Microsome; details: read-out: CLH; how it was run: as §1
[10] = Intrinsic clearance in Sprague-Dawley rat liver microsomes at 1 to 5 uM by HPLC-MS analysis; assay type: ADME, Microsome; details: read-out: CLH; how it was run: as §1
[11] = Half life in Sprague-Dawley rat liver microsomes at 1 to 5 uM by HPLC-MS analysis; assay type: ADME, Microsome; how it was run: as §1
Mus musculus [12] = species on record: Mus musculus; assay: Hypothermic activity in Swiss mouse assessed as change in rectal temperature after 60 mins; assay type: functional; details: 1 h, read-out: MED
[13] = molecular target: T3, 5-hydroxytryptamine receptor 1A (Homo sapiens, UniProt P08908); assay: Agonist activity at human 5-HT1A receptor expressed in human HeLa cells assessed as inhibition of forskolin-stimulated cAMP formation after 10 mins by RIA; assay type: functional, cell-based
T3 sequence (P08908 whole entry): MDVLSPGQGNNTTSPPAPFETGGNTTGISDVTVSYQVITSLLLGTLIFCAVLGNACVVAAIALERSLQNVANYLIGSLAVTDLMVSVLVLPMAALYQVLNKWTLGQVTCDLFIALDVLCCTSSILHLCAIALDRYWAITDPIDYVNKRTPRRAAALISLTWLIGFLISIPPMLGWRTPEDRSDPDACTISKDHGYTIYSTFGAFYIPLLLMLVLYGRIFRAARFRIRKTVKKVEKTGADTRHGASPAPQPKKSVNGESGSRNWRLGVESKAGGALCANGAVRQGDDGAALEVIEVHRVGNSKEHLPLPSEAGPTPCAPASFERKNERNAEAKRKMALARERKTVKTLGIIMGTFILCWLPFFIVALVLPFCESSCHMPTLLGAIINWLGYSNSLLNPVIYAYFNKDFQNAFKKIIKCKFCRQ

[14] = molecular target: T3, 5-hydroxytryptamine receptor 1A; assay: Partial agonist activity at human 5-HT1A receptor expressed in human HeLa cells assessed as inhibition of forskolin-stimulated cAMP formation after 10 mins by RIA; assay type: functional, cell-based

Sequence of 5-hydroxytryptamine receptor 2A (P14842 whole entry): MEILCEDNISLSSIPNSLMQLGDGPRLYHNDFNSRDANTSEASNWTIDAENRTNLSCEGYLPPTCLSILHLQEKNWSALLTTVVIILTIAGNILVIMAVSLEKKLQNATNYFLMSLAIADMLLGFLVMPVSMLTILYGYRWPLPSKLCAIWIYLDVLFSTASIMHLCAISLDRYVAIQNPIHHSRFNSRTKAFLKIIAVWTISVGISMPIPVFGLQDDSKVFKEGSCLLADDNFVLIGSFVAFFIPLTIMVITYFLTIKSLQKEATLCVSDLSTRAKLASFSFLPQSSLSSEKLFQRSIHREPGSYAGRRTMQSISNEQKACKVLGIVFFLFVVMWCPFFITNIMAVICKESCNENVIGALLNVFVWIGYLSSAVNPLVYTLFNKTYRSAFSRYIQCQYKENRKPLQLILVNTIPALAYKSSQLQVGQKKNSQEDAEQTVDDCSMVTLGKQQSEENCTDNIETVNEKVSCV
Sequence of CYP2D6 (P10635 whole entry): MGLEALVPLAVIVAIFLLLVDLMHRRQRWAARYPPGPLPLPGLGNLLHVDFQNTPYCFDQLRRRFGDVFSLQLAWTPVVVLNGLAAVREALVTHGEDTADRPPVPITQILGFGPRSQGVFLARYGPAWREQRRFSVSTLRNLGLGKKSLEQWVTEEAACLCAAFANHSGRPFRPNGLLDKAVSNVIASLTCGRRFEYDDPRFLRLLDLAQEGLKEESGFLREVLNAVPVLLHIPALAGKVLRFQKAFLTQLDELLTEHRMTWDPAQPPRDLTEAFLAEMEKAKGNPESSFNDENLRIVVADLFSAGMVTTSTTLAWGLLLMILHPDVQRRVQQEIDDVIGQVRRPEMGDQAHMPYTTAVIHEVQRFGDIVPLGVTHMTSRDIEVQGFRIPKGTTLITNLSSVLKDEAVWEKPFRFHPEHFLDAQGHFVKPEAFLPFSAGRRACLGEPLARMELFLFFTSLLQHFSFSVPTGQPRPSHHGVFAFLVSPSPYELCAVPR
Sequence of 5-hydroxytryptamine receptor 4 (Q62758 whole entry): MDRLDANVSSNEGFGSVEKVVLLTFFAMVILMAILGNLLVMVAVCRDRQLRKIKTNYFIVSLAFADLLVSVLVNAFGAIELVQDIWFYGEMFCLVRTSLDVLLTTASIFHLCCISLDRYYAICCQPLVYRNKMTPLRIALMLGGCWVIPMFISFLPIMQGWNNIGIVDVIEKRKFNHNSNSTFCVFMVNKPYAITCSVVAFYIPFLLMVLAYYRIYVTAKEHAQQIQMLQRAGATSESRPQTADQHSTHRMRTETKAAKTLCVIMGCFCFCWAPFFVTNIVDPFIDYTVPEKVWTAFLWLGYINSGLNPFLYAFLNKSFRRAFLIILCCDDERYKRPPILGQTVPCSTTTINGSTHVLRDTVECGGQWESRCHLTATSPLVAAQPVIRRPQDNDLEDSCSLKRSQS
Sequence of 5-hydroxytryptamine receptor 7 (P32305 whole entry): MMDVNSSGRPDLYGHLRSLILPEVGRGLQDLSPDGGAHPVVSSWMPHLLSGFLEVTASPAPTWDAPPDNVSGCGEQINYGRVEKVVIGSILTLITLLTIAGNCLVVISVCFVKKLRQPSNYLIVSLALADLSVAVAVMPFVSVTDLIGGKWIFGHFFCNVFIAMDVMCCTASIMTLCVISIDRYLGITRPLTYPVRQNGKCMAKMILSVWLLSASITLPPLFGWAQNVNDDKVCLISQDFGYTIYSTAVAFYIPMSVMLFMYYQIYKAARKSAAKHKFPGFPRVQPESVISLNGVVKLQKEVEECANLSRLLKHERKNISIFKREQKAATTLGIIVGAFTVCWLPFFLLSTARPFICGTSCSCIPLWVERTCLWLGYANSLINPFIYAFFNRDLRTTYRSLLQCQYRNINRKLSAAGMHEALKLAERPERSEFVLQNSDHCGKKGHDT
Sequence of Albumin (P02768 whole entry): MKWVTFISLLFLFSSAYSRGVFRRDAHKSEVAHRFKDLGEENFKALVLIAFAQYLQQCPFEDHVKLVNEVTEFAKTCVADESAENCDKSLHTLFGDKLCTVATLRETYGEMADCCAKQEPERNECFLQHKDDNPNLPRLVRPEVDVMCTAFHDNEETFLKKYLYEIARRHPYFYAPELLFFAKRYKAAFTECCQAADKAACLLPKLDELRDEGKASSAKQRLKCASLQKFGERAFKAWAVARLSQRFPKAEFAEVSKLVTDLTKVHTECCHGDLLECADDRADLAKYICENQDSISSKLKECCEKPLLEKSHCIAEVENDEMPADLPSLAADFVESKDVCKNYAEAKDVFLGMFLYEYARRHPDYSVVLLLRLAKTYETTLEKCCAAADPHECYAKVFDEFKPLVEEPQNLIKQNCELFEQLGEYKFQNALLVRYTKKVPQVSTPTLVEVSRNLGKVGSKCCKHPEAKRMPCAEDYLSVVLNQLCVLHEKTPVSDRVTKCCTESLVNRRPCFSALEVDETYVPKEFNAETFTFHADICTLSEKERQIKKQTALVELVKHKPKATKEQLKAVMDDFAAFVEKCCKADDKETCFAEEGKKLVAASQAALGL

Compound | Ki [1] [nM] | Ki [3] [nM] | Ki [4] [nM] | Ki [5] [nM] | Ki [6] [nM] | other results
COc1ccccc1CNCCCCN1C(=O)C2CCCN2C1=O (configuration not stated) | > 1000 | – | – | – | – | –
N#Cc1ccccc1OCCNCCCCN1C(=O)C2CCCN2C1=O (configuration not stated) | > 1000 | – | – | – | – | –
NCC1(CC(=O)O)CCCCC1 | – | – | – | – | – | Activity (Mus musculus [2]): Active
N#Cc1ccc(OCCNCCCCN2C(=O)C3CCCN3C2=O)cc1 (configuration not stated) | > 1000 | – | – | – | – | –
NCCc1c[nH]c2ccc(C(N)=O)cc12 | – | 1.8 | – | – | – | –
COc1cc(COc2cc(N)c(Cl)cc2C(=O)CCC2CCN(CCNS(C)(=O)=O)CC2)cc(OC)c1 | – | – | 3.9 | – | – | –
O=C1C2CCCN2C(=O)N1CCCCNCCOc1ccc(Br)cc1 (configuration not stated) | > 1000 | – | – | – | – | –
O=C1C2CCCN2C(=O)N1CCCCNCCOc1cccc2c1CCCC2 (configuration not stated) | 38 | > 1000 | > 1000 | > 1000 | 49 | –
N#Cc1cccc(OCCNCCCCN2C(=O)C3CCCN3C2=O)c1 (configuration not stated) | > 1000 | – | – | – | – | –
O=C1C2CCCN2C(=O)N1CCCCNCCOc1ccc(-c2ccccc2)cc1 (configuration not stated) | > 1000 | – | – | – | – | –
O=C1C2CCCN2C(=O)N1CCCCNCCOc1ccc(C(F)(F)F)cc1 (configuration not stated) | > 1000 | – | – | – | – | –
CCc1ccc(OCCNCCCCN2C(=O)C3CCCN3C2=O)cc1 (configuration not stated) | 742 | – | – | – | – | –
Cc1cccc(OCCNCCCCN2C(=O)C3CCCN3C2=O)c1C (configuration not stated) | 45 | > 1000 | > 1000 | > 1000 | 310 | –
COc1ccccc1OCCNCCCCN1C(=O)C2CCCN2C1=O.Cl (configuration not stated) | 4.8 | > 1000 | > 1000 | > 1000 | 267 | Activity (Mus musculus [7]): Active; Activity (Albumin): 25%; activity at 0.5 h, 10 µM (CYP2D6): 48%; half-life at up to 5 µM [8]: 237 min; CLint scaled at up to 5 µM [9]: 2.6 mL/min/kg; CLint scaled at up to 5 µM [10]: 145 mL/min/kg; half-life at up to 5 µM [11]: 9.7 min; minimal effective dose (Mus musculus [12]): 0.625 mg/kg; EC50 [13]: 23 nM
O=C1C2CCCN2C(=O)N1CCCCNCCOc1cccc(Br)c1 (configuration not stated) | 52 | > 1000 | > 1000 | > 1000 | 514 | –
CC(C)c1ccccc1OCCNCCCCN1C(=O)C2CCCN2C1=O (configuration not stated) | 38 | > 1000 | > 1000 | > 1000 | 260 | –

Compound | Ki [1] [nM] | Ki [3] [nM] | Ki [4] [nM] | Ki [5] [nM] | Ki [6] [nM] | other results
O=C1C2CCCN2C(=O)N1CCCCNCCOc1cccc2cccnc12 (configuration not stated) | 44 | 15 | > 1000 | > 1000 | > 1000 | –
O=C1C2CCCN2C(=O)N1CCCCNCCOc1ccccc1Br (configuration not stated) | 62 | – | – | – | – | –
O=C1C2CCCN2C(=O)N1CCCCNCCOc1cccc(C(F)(F)F)c1 (configuration not stated) | 38.9 | – | – | – | – | –
COc1cccc(OCCNCCCCN2C(=O)C3CCCN3C2=O)c1 (configuration not stated) | 34 | > 1000 | > 1000 | > 1000 | > 1000 | –
O=C1C2CCCN2C(=O)N1CCCCNCCOc1ccccc1-c1ccccc1 (configuration not stated) | 26 | 101 | > 1000 | > 1000 | > 1000 | –
COc1ccc(OCCNCCCCN2C(=O)C3CCCN3C2=O)c2ccccc12 (configuration not stated) | 27 | 301 | > 1000 | > 1000 | > 1000 | –
Cl.O=C1C2CCCN2C(=O)N1CCCCNCCOc1ccccc1 (configuration not stated) | – | > 1000 | > 1000 | > 1000 | > 1000 | Activity (Mus musculus [7]): Active; Activity (Albumin): 38%; activity at 0.5 h, 10 µM (CYP2D6): 24%; half-life at up to 5 µM [8]: 151 min; CLint scaled at up to 5 µM [9]: 4.1 mL/min/kg; CLint scaled at up to 5 µM [10]: 140 mL/min/kg; half-life at up to 5 µM [11]: 10 min; minimal effective dose (Mus musculus [12]): 2.5 mg/kg
CCc1cccc(OCCNCCCCN2C(=O)C3CCCN3C2=O)c1 (configuration not stated) | 30 | > 1000 | > 1000 | > 1000 | > 1000 | –
CCc1ccccc1OCCNCCCCN1C(=O)C2CCCN2C1=O.Cl (configuration not stated) | 16.8 | 185 | > 1000 | > 1000 | 366 | Activity (Albumin): 55%; activity at 0.5 h, 10 µM (CYP2D6): 13%; half-life at up to 5 µM [8]: 137 min; CLint scaled at up to 5 µM [9]: 4.6 mL/min/kg; CLint scaled at up to 5 µM [10]: 131 mL/min/kg; half-life at up to 5 µM [11]: 10.7 min; minimal effective dose (Mus musculus [12]): 10 mg/kg; EC50 [14]: 1200 nM
Cl.O=C1C2CCCN2C(=O)N1CCCCNCCOc1cccc2ccccc12 (configuration not stated) | – | – | > 1000 | > 1000 | 41 | Activity (Mus musculus [7]): Active; Activity (Albumin): 60%; activity at 0.5 h, 10 µM (CYP2D6): 6%; half-life at up to 5 µM [8]: 123 min; CLint scaled at up to 5 µM [9]: 5.1 mL/min/kg; CLint scaled at up to 5 µM [10]: 171 mL/min/kg; half-life at up to 5 µM [11]: 8.1 min; minimal effective dose (Mus musculus [12]): 10 mg/kg; EC50 [13]: 45 nM
COc1cc(F)ccc1OCCNCCCCN1C(=O)C2CCCN2C1=O (configuration not stated) | 37.4 | > 1000 | > 1000 | > 1000 | > 1000 | –
O=C1C2CCCN2C(=O)N1CCCCNCCOc1ccc2ccccc2c1 (configuration not stated) | 41 | > 1000 | > 1000 | > 1000 | 422 | –
COc1ccc(OCCNCCCCN2C(=O)C3CCCN3C2=O)cc1 (configuration not stated) | > 1000 | – | – | – | – | –
O=C1C2CCCN2C(=O)N1CCCCNCCOc1cccc(-c2ccccc2)c1 (configuration not stated) | 72 | – | – | – | – | –
O=C1C2CCCN2C(=O)N1CCCCNCCOc1ccccc1C(F)(F)F (configuration not stated) | 510 | – | – | – | – | –
